# Laboratory results published in ChEMBL document CHEMBL4351006, “A new exploration towards aminothiazolquinolone oximes as potentially multi-targeting antibacterial agents: Design, synthesis and evaluation acting on microbes, DNA, HSA and topoisomerase IV” (Eur J Med Chem, 2019).
# The source made the active and inactive calls. The calls are words filed in the database; no cut-off is given here.
# Legend:
# [1] = tested on: Candida albicans; assay: Antifungal activity against Candida albicans ATCC 90023 assessed as reduction in fungal cell viability incubated for 24 hrs by two fold serial dilution method; type: functional; conditions: ATCC 90023, 24 h
# How it was run: (§1)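 Broth two-fold serial dilution run to CLSI guidelines. Chloromycin, norfloxacin and fluconazole served as reference drugs.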
# [2] = tested on: Candida tropicalis; assay: Antifungal activity against Candida tropicalis assessed as reduction in fungal cell viability in presence of fluconazole incubated for 24 hrs by two fold serial dilution method
# [3] = tested on: Candida tropicalis; assay: Synergistic antifungal activity against Candida tropicalis assessed as FICI in presence of fluconazole incubated for 24 hrs by two fold serial dilution method
# [4] = tested on: Staphylococcus aureus; assay: Antibacterial activity against Staphylococcus aureus assessed as reduction in bacterial cell viability in presence of cefixime incubated for 24 hrs by two fold serial dilution method; type: functional
# [5] = tested on: Staphylococcus aureus; assay: Synergistic antibacterial activity against Staphylococcus aureus assessed as FICI in presence of cefixime incubated for 24 hrs by two fold serial dilution method; type: functional
# [6] = tested on: Escherichia coli; assay: Antibacterial activity against Escherichia coli assessed as reduction in bacterial cell viability incubated for 24 hrs by two fold serial dilution method; type: functional; how it was run: as §1
# [7] = tested on: Candida albicans; assay: Synergistic antifungal activity against Candida albicans assessed as FICI in presence of fluconazole incubated for 24 hrs by two fold serial dilution method
# [8] = molecular target: T1, Albumin (Homo sapiens, UniProt P02768); assay: Binding affinity to HSA assessed as change in gibbs free energy at 286 K by Van't Hoff plot analysis; type: ADME; conditions: isolated protein
# [9] = tested on: Candida tropicalis; assay: Antifungal activity against Candida tropicalis assessed as reduction in fungal cell viability incubated for 24 hrs by two fold serial dilution method; type: functional; how it was run: as §1
# [10] = tested on: Staphylococcus aureus; assay: Antibacterial activity against Staphylococcus aureus assessed as reduction in bacterial cell viability incubated for 24 hrs by two fold serial dilution method; type: functional; how it was run: as §1
# [11] = tested on: Klebsiella pneumoniae; assay: Antibacterial activity against Klebsiella pneumoniae assessed as reduction in bacterial cell viability incubated for 24 hrs by two fold serial dilution method; type: functional; how it was run: as §1
# [12] = Cytotoxicity against human BEAS2B cells assessed as cell viability upto 139.52 uM incubated for 24 hrs by MTT assay relative to control; type: cell-based; conditions: BEAS-2B cells, read-out: Activity
# How it was run: (§2)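 MTT viability assay in A549 and BEAS-2B cells, with doxorubicin at 0.50 μM as positive control. Viability is plotted with standard deviation from three independent experiments.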
# [13] = molecular target: T1, Albumin; assay: Binding affinity to HSA assessed as Stern-Volmer quenching constant at 286 K by fluorescence spectroscopy; type: ADME; conditions: isolated protein
# [14] = molecular target: T1, Albumin; assay: Binding affinity to HSA assessed as binding constant at 298 K by fluorescence spectroscopy based Scatchard method; type: ADME; conditions: isolated protein
# [15] = molecular target: T1, Albumin; assay: Binding affinity to HSA assessed as change in gibbs free energy at 298 K by Van't Hoff plot analysis; type: ADME; conditions: isolated protein
# [16] = tested on: Staphylococcus aureus; assay: Antibacterial activity against methicillin resistant Staphylococcus aureus N315 assessed as reduction in bacterial cell viability in presence of cefixime incubated for 24 hrs by two fold serial dilution method; type: functional; conditions: N315, 24 h
# [17] = tested on: Aspergillus fumigatus; assay: Antifungal activity against Aspergillus fumigatus assessed as reduction in fungal cell viability incubated for 24 hrs by two fold serial dilution method; type: functional; how it was run: as §1
# [18] = tested on: Pseudomonas aeruginosa; assay: Antibacterial activity against Pseudomonas aeruginosa ATCC 27853 assessed as reduction in bacterial cell viability incubated for 24 hrs by two fold serial dilution method; type: functional; conditions: ATCC 27853, 24 h; how it was run: as §1
# [19] = tested on: Klebsiella pneumoniae; assay: Antibacterial activity against Klebsiella pneumoniae assessed as reduction in bacterial cell viability in presence of cefixime incubated for 24 hrs by two fold serial dilution method; type: functional
# [20] = tested on: Enterococcus faecalis; assay: Antibacterial activity against Enterococcus faecalis assessed as reduction in bacterial cell viability incubated for 24 hrs by two fold serial dilution method; type: functional; how it was run: as §1
# [21] = tested on: Klebsiella pneumoniae; assay: Synergistic antibacterial activity against Klebsiella pneumoniae assessed as FICI in presence of cefixime incubated for 24 hrs by two fold serial dilution method; type: functional
# [22] = tested on: Acinetobacter baumannii; assay: Antibacterial activity against Acinetobacter baumannii assessed as reduction in bacterial cell viability incubated for 24 hrs by two fold serial dilution method; type: functional; how it was run: as §1
# [23] = molecular target: T1, Albumin; assay: Binding affinity to HSA assessed as Stern-Volmer quenching constant at 310 K by fluorescence spectroscopy; type: ADME; conditions: isolated protein
# [24] = tested on: Staphylococcus aureus; assay: Antibacterial activity against methicillin resistant Staphylococcus aureus N315 assessed as reduction in bacterial cell viability incubated for 24 hrs by two fold serial dilution method; type: functional; conditions: N315, 24 h
# How it was run: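 MIC by two-fold serial dilution following CLSI, with chloromycin and norfloxacin as reference drugs.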
# [25] = tested on: Staphylococcus aureus; assay: Induction of membrane permeabilization in methicillin resistant Staphylococcus aureus assessed as increase in fluorescence intensity steady state at 12 times of MIC after 100 mins by propidium iodide staining based fluorescence microscopy; type: functional, organism-based
# How it was run: (§3)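 MRSA cells were treated with the compound and stained with propidium iodide, which enters cells with damaged membranes and fluoresces on binding DNA. Fluorescence intensity was followed over time against untreated bacteria.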
# [26] = tested on: Staphylococcus aureus; assay: Potency index, ratio of MIC of norfloxacin to MIC of compound for antibacterial activity against methicillin resistant Staphylococcus aureus N315 assessed as reduction in bacterial cell viability incubated for 24 hrs by two fold serial dilution method; type: functional
# [27] = molecular target: T1, Albumin; assay: Binding affinity to HSA assessed as change in entropy at 298 K by Van't Hoff plot analysis; type: ADME; conditions: isolated protein
# [28] = Cytotoxicity against human A549 cells assessed as cell viability upto 139.52 uM incubated for 24 hrs by MTT assay relative to control; type: cell-based; conditions: read-out: Activity; how it was run: as §2
# [29] = tested on: Staphylococcus aureus; assay: Antibacterial activity against Staphylococcus aureus ATCC 25923 assessed as reduction in bacterial cell viability incubated for 24 hrs by two fold serial dilution method; type: functional; conditions: ATCC 25923, 24 h; how it was run: as §1
# [30] = tested on: Candida albicans; assay: Antifungal activity against Candida albicans assessed as reduction in fungal cell viability in presence of fluconazole incubated for 24 hrs by two fold serial dilution method
# [31] = tested on: Candida albicans; assay: Antifungal activity against Candida albicans assessed as reduction in fungal cell viability incubated for 24 hrs by two fold serial dilution method; type: functional; how it was run: as §1
# [32] = molecular target: T1, Albumin; assay: Binding affinity to HSA assessed as binding constant at 310 K by fluorescence spectroscopy based Scatchard method; type: ADME; conditions: isolated protein
# [33] = tested on: Staphylococcus aureus; assay: Antibacterial activity against methicillin resistant Staphylococcus aureus assessed as change in drug resistance after 16 serial passages in presence of cefixime at 0.5 times of MIC incubated for 12 hrs by serial dilution method; type: functional, organism-based
# [34] = molecular target: T1, Albumin; assay: Binding affinity to HSA assessed as quenching constant at 310 K by fluorescence spectroscopy; type: ADME; conditions: isolated protein
# [35] = tested on: Candida parapsilosis; assay: Antifungal activity against Candida parapsilosis ATCC 22019 assessed as reduction in fungal cell viability incubated for 24 hrs by two fold serial dilution method; conditions: Lodderomyces parapsilosis, ATCC 22019, 24 h
# [36] = molecular target: T1, Albumin; assay: Binding affinity to HSA assessed as change in gibbs free energy at 310 K by Van't Hoff plot analysis; type: ADME; conditions: isolated protein
# [37] = tested on: Calf thymus DNA; assay: Binding affinity to calf thymus DNA by UV-visible spectrophotometric method; type: nucleic-acid assay; conditions: Bos taurus
# [38] = molecular target: T1, Albumin; assay: Binding affinity to HSA assessed as quenching constant at 286 K by fluorescence spectroscopy; type: ADME; conditions: isolated protein
# [39] = tested on: Pseudomonas aeruginosa; assay: Antibacterial activity against Pseudomonas aeruginosa assessed as reduction in bacterial cell viability incubated for 24 hrs by two fold serial dilution method; type: functional; how it was run: as §1
# [40] = molecular target: T1, Albumin; assay: Binding affinity to HSA assessed as binding constant at 286 K by fluorescence spectroscopy based Scatchard method; type: ADME; conditions: isolated protein
# [41] = tested on: Staphylococcus aureus; assay: Potency index, ratio of MIC of chloromycin to MIC of compound for antibacterial activity against methicillin resistant Staphylococcus aureus N315 assessed as reduction in bacterial cell viability incubated for 24 hrs by two fold serial dilution method; type: functional
# [42] = tested on: Staphylococcus aureus; assay: Antibacterial activity against methicillin resistant Staphylococcus aureus assessed as fold change after 16 serial passages at 0.5 times of MIC incubated for 12 hrs by sequential passaging method; type: functional
# [43] = molecular target: T1, Albumin; assay: Binding affinity to HSA assessed as quenching constant at 298 K by fluorescence spectroscopy; type: ADME; conditions: isolated protein
# [44] = tested on: Staphylococcus aureus; assay: Induction of membrane permeabilization in methicillin resistant Staphylococcus aureus assessed as increase in fluorescence intensity at 12 times of MIC incubated for 2 hr by propidium iodide staining based fluorescence microscopy; type: functional, organism-based; how it was run: as §3
# [45] = molecular target: T1, Albumin; assay: Binding affinity to HSA assessed as Stern-Volmer quenching constant at 298 K by fluorescence spectroscopy; type: ADME; conditions: isolated protein
# [46] = tested on: Calf thymus DNA; assay: Competitive binding affinity to calf thymus DNA assessed as inhibition of binding of neutral red by UV-visible spectrophotometric method; type: nucleic-acid assay; conditions: Bos taurus
# [47] = tested on: Escherichia coli; assay: Antibacterial activity against Escherichia coli ATCC 25922 assessed as reduction in bacterial cell viability incubated for 24 hrs by two fold serial dilution method; type: functional; conditions: ATCC 25922, 24 h; how it was run: as §1
# [48] = molecular target: T1, Albumin; assay: Binding affinity to HSA assessed as change in enthalpy at 298 K by Van't Hoff plot analysis; type: ADME; conditions: isolated protein
# [49] = tested on: Staphylococcus aureus; assay: Antibacterial activity against Staphylococcus aureus ATCC 29213 assessed as reduction in bacterial cell viability incubated for 24 hrs by two fold serial dilution method; type: functional; conditions: ATCC 29213, 24 h; how it was run: as §1
# T1 sequence (P02768 whole entry): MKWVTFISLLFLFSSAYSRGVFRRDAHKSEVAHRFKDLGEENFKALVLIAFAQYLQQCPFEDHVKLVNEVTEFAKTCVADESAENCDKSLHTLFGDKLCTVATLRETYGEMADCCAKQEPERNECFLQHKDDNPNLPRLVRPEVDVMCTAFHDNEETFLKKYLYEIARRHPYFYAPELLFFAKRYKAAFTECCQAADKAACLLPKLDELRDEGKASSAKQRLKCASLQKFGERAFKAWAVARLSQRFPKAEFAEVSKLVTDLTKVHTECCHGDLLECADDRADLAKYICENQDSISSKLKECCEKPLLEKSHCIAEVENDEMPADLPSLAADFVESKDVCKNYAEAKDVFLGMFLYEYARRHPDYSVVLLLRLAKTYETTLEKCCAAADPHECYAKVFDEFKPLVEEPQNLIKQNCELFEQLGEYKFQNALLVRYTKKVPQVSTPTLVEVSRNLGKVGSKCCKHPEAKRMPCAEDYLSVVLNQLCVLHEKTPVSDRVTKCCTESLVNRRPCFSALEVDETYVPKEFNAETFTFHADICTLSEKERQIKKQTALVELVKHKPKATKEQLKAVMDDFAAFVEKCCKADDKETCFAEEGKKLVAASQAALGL
smiles,measurement,setting,value
CCn1cc(-c2csc(N)n2)c(=O)c2cc(F)c(N3CCN(C/C(C)=N/OC)CC3)cc21,MIC,[1],17 µM
same,MIC,[2],17.4 µM
same,fractional inhibitory concentration index (FICI),[3],1.25
same,MIC,[4],8.72 µM
same,fractional inhibitory concentration index (FICI),[5],0.5
same,MIC,[6],70 µM
same,fractional inhibitory concentration index (FICI),[7],0.281
same,deltaG,[8],-6.5084 kcal/mol
same,MIC,[9],70 µM
same,MIC,[10],35 µM
same,MIC,[11],70 µM
same,viability at 24 h,[12],> 75%
same,KSV,[13],1.89 ×10⁵ L/mol
same,Kb,[14],1.63 ×10⁵ L/mol
same,deltaG,[15],-6.4904 kcal/mol
same,MIC,[16],4.36 µM
same,MIC,[17],35 µM
same,MIC,[18],35 µM
same,MIC,[19],8.72 µM
same,MIC,[20],70 µM
same,fractional inhibitory concentration index (FICI),[21],0.625
same,MIC,[22],279 µM
same,KSV,[23],1.57 ×10⁵ L/mol
same,MIC,[24],9 µM
same,Activity,[25],Active
same,Ratio,[26],2
same,deltaS,[27],-6.247 J/mol.K
same,viability at 24 h,[28],> 75%
same,MIC,[29],17 µM
same,MIC,[30],2.18 µM
same,MIC,[31],70 µM
same,Kb,[32],1.44 ×10⁵ L/mol
same,Activity,[33],inactive
same,Kq,[34],2.45 ×10¹³ L/mol/s
same,MIC,[35],70 µM
same,deltaG,[36],-6.4725 kcal/mol
same,K,[37],2.51 ×10⁴ L/mol
same,Kq,[38],2.95 ×10¹³ L/mol/s
same,MIC,[39],70 µM
same,Kb,[40],1.81 ×10⁵ L/mol
same,Ratio,[41],5
same,fold change (FC),[42],inactive
same,Kq,[43],2.8 ×10¹³ L/mol/s
same,Activity,[44],Active
same,KSV,[45],1.79 ×10⁵ L/mol
same,Activity,[46],Active
same,MIC,[47],35 µM
same,deltaH,[48],-6.9355 kcal/mol
same,MIC,[49],140 µM
